Compounds with a hit are over-represented: about 27% of the library has one in this group of screens.
CYP2C9 activ – increases human cytochrome P450 2C9 activity; AID 1024; activation factor at 5 µM; P11712; recombinant CYP2C9, luciferin-H conversion, luminescence; hits give high values; factor 1 = untreated enzyme, 0 = blocked; 1.4% of 96,000 active;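 active = activation factor of 2 or more for CYP2C9 at a 5 µM dose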;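 note: 0 = sulfaphenazole-blocked wells and 1 = vehicle-only wells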
Rev-RRE block – HIV Rev-RRE protein-RNA interaction inhibition | 0.79% of 97,000 active | inhibition, % at 8 µM | P05866 | Rev peptide-RRE RNA binding, FRET;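 active = inhibition above the screen-wide mean plus 3 SD, cut at about 35% in these data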;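 note: 0% = median DMSO wells and 100% = median Neomycin B control wells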
Target sequence (P05866 whole entry, looked up): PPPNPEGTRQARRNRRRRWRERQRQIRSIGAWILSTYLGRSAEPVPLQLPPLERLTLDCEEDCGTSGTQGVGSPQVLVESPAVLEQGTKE
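Test system: Cy5-tagged RRE RNA duplex with fluorescein-tagged Rev peptide | Read-out: % inhibition of FRET ratio versus controls | Probe or stimulus: Labelled Rev peptide | Incubation: 5 min RNA-compound premix plus 15 min binding step, 25 °C | Technique: FRET fluorescence readout | Benchmarks: DMSO low control, neomycin B high control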
CYP2C19 inh – inhibitors of human CYP2C19; inhibition, % at 5 µM; 21% of 96,000 active; P33261; CYP2C19 Supersomes, luciferin-H EGE luminescence, 30 min; AID 778;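 active = CYP2C19 inhibition above a set limit at 5 µM in the primary screen, cut at about 50% in these data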;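 note: plate controls were negative control wells for no effect and 2.5 mM tranylcypromine positive control for full effect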
Target sequence (P33261 whole entry, looked up): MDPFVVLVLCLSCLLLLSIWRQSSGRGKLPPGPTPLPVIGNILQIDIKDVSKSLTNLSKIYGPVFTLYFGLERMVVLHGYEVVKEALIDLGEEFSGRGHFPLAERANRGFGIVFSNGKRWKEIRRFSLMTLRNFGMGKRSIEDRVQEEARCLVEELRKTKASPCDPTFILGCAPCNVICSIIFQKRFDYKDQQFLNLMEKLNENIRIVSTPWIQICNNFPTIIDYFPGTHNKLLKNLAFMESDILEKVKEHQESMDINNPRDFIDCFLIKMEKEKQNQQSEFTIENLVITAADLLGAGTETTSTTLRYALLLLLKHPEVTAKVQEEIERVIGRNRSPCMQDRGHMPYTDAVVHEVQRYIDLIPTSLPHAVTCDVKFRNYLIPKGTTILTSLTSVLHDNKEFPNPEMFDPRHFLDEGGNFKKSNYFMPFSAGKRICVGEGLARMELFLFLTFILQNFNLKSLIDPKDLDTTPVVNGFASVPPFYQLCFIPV
CYP2C9 inhib – inhibitors of human CYP2C9; P11712; CYP2C9 Supersomes, luciferin-H conversion, luminescence; inhibition, % at 5 µM; 20% of 96,000 active; AID 777;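 active = blocking of liver enzyme CYP2C9 beyond about 50% at 5 µM, limit read from the data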
Cav3 T inh – inhibitors of human Cav3.2 T-type calcium channel; AID 449739; Cav3.2-expressing cells, Fluo-4 calcium fluorescence FDSS; hits give low values; 4% of 100,000 active; O95180; B-score at 10 µM;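 active = single-dose well whose peak fluorescence ratio is a statistical outlier from its plate by either plate-standardised score or position-corrected B-score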
CYP2C19 activ – activators of human cytochrome P450 2C19; P33261; recombinant CYP2C19, luciferin-H EGE luminescence; hits give high values; 0 = fully inhibited enzyme, 1 = untreated enzyme; activation factor at 5 µM; 96,000 tested, under 10 active; AID 1025;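 active = activation factor of at least 2 at 5 µM in the primary screen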;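 note: 0 = wells with 2.5 mM tranylcypromine and 1 = vehicle-only wells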
* = called active by the depositor; / = not tested or not shown.

SMILES	CYP2C9 activ	Rev-RRE block	CYP2C19 inh	CYP2C9 inhib	Cav3 T inh	CYP2C19 activ
CCOC(=O)/C(=N/Nc1ccc(C)cc1)S(=O)(=O)c1ccc(Cl)cc1	0.1	8.3	69.4*	89.8*	0.076	0.3
Cc1cc(O)cc(O)c1-c1onc(C(F)(F)F)c1-c1cscn1	0.8	5.3	79.8*	16.8	-5.2*	0.2
COC(=O)c1ccccc1NC(=O)COC(=O)c1cccnc1	0.6	7.5	49.5	40.4	-0.086	0.5
CC(/C=N/NC(=O)C(O)c1ccccc1)=C\c1ccccc1 (stereo not given)	0.7	2.7	22.5	33.2	-2	0.8
Cc1cccc(NC(=O)CSc2nc3ccc(N4C(=O)c5ccccc5C4=O)cc3s2)c1C	0.3	6.1	30.5	69.9*	-0.342	0.7
CCOc1ccccc1-c1nc(-c2ccc(NC(=O)Cc3ccc(OC)cc3)cc2)no1	1.9	8.6	55.8*	-90.3	0.741	0.4
Cc1nnc(SCC(=O)Nc2sccc2C(N)=O)n1Cc1ccccc1	2.3*	0.5	75.6*	-127.5	1.26	0.2
CC(C)(C)c1ccc(S(=O)(=O)N2CCCCC2C(=O)NCc2ccccn2)cc1 (stereo not given)	1.2	/	63.1*	-22.0	-1.28	0.4
Cc1ccc2[nH]c3c(N4CCCCCC4)ncnc3c2c1	0.6	1.2	38.9	36.0	/	0.6
O=C(Nc1cccnc1)c1ccc(Oc2ccccc2)cc1	0.1	6.1	36.0	88.6*	-0.0126	0.6
COc1ccc(C(=O)NCCc2cn3ccc(C)cc3n2)cc1	0.8	2.9	74.6*	24.4	1.08	0.3
Cn1c2ccccc2c2ncn(Cc3ccco3)c(=O)c21	0.4	-3.9	69.4*	59.5*	0.165	0.3
O=S(=O)(Nc1cccnc1)c1ccc(C2CCCCC2)cc1	1	8.4	3.6	4.5	-1.67	1
CCC/C=C(\CCC)C(NS(=O)(=O)c1cccc2cccnc12)c1ccc(C(=O)OC)cc1 (stereo not given)	/	/	/	/	-1.49	/
COc1ccc(CN2CCCCC2C(=O)Nc2ccc(OC)c(OC)c2)cc1OC (stereo not given)	0.6	0.2	35.1	44.2	-2.31	0.6
CC(C)(C)c1ccc(-c2nnc(SCCC#N)n2C2CCCC2)cc1	0.6	-5.5	13.7	40.7	-4.43*	0.9
Cc1ccc(-c2nnn(CC(=O)N(CC(=O)NC3CCCCC3)c3cnc4ccccc4c3)n2)o1	/	8.0	/	/	-4.37*	/
CCOC(=O)C1CCN(C(=O)c2cn(C)c(=O)c3cc(OC)c(OC)cc23)CC1	/	0.6	/	/	0.525	/
CCOC(=O)C1CCN(C(=O)Cc2ccc(C)cc2)CC1	0.5	-0.7	20.9	51.6*	0.464	0.8
O=C(C1c2ccccc2Oc2ccccc21)N1CCN(c2ccc(Cl)cc2)CC1	0.2	1.4	94.0*	84.7*	/	0.1
CC1(C)CC(=O)C(C=NCC2CCN(C(=O)Nc3ccc(Cl)c(Cl)c3)CC2)=C(O)C1	1	7.5	-7.4	-1.9	-3.29*	1.1
Cn1cccc1Cc1nnc(SCC(=O)NCc2ccc(F)cc2)n1-c1ccc(F)cc1	0.7	/	13.4	26.5	-4.1	0.9
COC1(OC)N=C(N)C2(C#N)C(c3ccccc3)NC(C)=CC12C#N (stereo not given)	1	7.2	3.0	-2.5	0.481	1
CCCCc1ccc(NS(=O)(=O)N(C)C)cc1	0.1	/	64.9*	94.5*	-4.29*	0.4
COc1ccc(CN(C(=O)Cc2c[nH]c3ccccc23)C(C(=O)NC2CCCCC2)c2ccc(C)o2)cc1 (stereo not given)	0.1	-4.7	92.9*	94.4*	-7.27*	0.1
SMILES	CYP2C9 activ	Rev-RRE block	CYP2C19 inh	CYP2C9 inhib	Cav3 T inh	CYP2C19 activ
CCOC(=O)c1[nH]nc(-c2cc(CC)c(O)cc2O)c1-c1cscn1	0.7	2.9	41.9	34.0	0.253	0.6
Clc1ccc(Cn2c(-c3cccnc3Cl)nc3ccccc32)cc1	0.4	14.5	81.6*	64.6*	-4.01	0.2
CC(C)Oc1ccc(-c2cc(=O)[nH]c(=O)[nH]2)cc1	1.3	7.2	-16.5	-27.4	0.439	1.2
O=C1c2ccccc2-c2nc3ccccc3n21	/	2.6	/	/	0.945	/
CCOC(=O)N1CCN(c2nc3ccccc3nc2C(C#N)S(=O)(=O)c2ccc(C)cc2)CC1 (stereo not given)	0.1	6.9	33.2	92.3*	/	0.7
Clc1ccc(OCCSc2ncccn2)cc1	0.8	5.8	28.7	20.3	-3.16	0.7
O=C(CCl)N(c1ccc(Cl)cc1)c1c[nH]c2ccccc12	0.2	9.3	90.5*	81.7*	-3.23	0.1
CC(C)(Oc1ccc(Cl)cc1)C(=O)Nc1cccnc1	0.7	5.6	52.1*	25.4	-0.75	0.5
Cc1cccc(NC(=S)NN2CCN(C)CC2)c1	1	2.1	2.4	-3.2	0.405	1
CC(C)CCNC(=O)c1onc(CSc2ccccn2)c1C(=O)NCCC(C)C	/	/	/	/	-0.99	/
COC(=O)[C@H](Cc1ccccc1)NC(=O)NCc1ccccc1OC	0.7	2.1	42.1	32.6	0.538	0.6
CCN(CC)C(=O)c1sc(NC(=O)C(Sc2ccccc2)c2ccccc2)c(C(=O)OC(C)C)c1C (stereo not given)	0.2	-1.7	20.9	84.4*	-4.5*	0.8
CCN(CC(=O)Nc1ccc(OC)c(OC)c1)S(=O)(=O)c1ccc(C)cc1	0.9	2.6	10.0	11.5	1.04	0.9
CNC(=O)CN(c1cc(C)ccc1OC)S(=O)(=O)c1ccc(C)cc1	0.9	3.1	10.6	7.2	-0.522	0.9
COc1ccc(CNC(=O)C(C)N(Cc2ccco2)C(=O)c2snc(C(N)=O)c2N)cc1 (stereo not given)	0.4	5.3	84.8*	63.9*	2.18	0.2
Cc1cc(C)nc(SCC(=O)c2ccc([N+](=O)[O-])cc2)n1	0.8	8.3	92.2*	20.5	-0.589	0.1
COC(=O)CN(C#N)c1nc(OC)nc(N(C)C)n1	1.2	3.5	14.5	-15.4	1.49	0.9
C#CCCOC(=O)N1C2=NC(C(=O)OC)=C(C(=O)OC)[C@@H]3N(C)c4ccccc4[C@]23C[C@H]1CO	/	/	/	/	0.271	/
O=C(CSc1ncn[nH]1)NCc1ccccc1	1.1	6.8	9.0	-9.8	0.477	0.9
COc1cc2c(cc1OC)C(c1cc3cc(OC)c(OC)cc3[nH]c1=O)N(C(=O)C1CC1)CC2 (stereo not given)	0.4	10.2	25.4	61.3*	0.75	0.7
CCCCC(=O)NC(Nc1ccc(C)cn1)(C(=O)OCC)C(F)(F)F (stereo not given)	0.8	-0.3	65.6*	17.8	-1.04	0.3
Cc1ccc(C)c(-c2nc3ccc(N)cc3[nH]2)c1	0.8	8.6	47.2	16.8	-0.728	0.5
Fc1ccccc1N1CCN(c2cnc3ccccc3n2)CC1	0.9	8.0	25.4	8.0	-0.047	0.7
CCOC(=O)C1CCCN(C(=O)Cc2ccc(Cl)cc2)C1 (stereo not given)	0.2	-0.2	29.9	76.3*	-1.12	0.7
CCOC(=O)c1nnn(-c2nonc2N)c1-c1ccc(OCC)cc1	0.1	0.9	99.2*	88.8*	-1.21	0

Screens (PubChem BioAssay)
